Compound activity (PubChem BioAssay)
The list is not random: actives were taken first. Their share in the collection is about 1.9%.
PP1 inh: PP1-alpha (human) inhibition in PP5 counter-screen; purified PP1alpha, OMFP fluorescence; P62136; inhibition, % at 6.7 µM; 320,000 tested, 0.9% active;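 active = inhibition above the mean inhibition of all tested compounds plus 3 SD, computed separately for each screening campaign, cut at about 15% in these data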
Target sequence (P62136 whole entry, looked up): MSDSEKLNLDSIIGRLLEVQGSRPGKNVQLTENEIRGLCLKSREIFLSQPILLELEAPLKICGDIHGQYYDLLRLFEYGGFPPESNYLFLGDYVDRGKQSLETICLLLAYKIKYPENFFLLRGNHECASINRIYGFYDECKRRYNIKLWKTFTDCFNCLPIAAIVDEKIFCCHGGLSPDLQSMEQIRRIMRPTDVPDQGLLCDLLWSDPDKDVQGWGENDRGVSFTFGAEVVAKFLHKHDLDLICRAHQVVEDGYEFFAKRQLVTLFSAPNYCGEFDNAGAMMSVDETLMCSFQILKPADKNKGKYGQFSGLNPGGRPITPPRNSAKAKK
STEP block: blocks human striatal-enriched tyrosine phosphatase | P54829 | recombinant STEP, OMFP fluorogenic substrate, fluorescence | inhibition, % at 20 µM | 360,000 tested, 0.25% active | AID 588621;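 active = inhibition at 20 µM, scaled per plate between control wells, above about 37%, limit read from the data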;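 also: 0% = DMSO with enzyme and substrate and 100% = substrate only without enzyme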
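Measure: Control-normalized % inhibition with plate pattern correction | Test system: STEP phosphatase, cell-free reaction | Medium: pH 6.0 Bis-Tris with DTT and Tween 20 | Technique: Fluorescence, 480/540 nm | Times: Reaction 20 min, ambient temperature | Doses: Single compound dose of 20 µM, 1% DMSO final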
LMPTP block: LMPTP (human) inhibition. recombinant LMPTP-A, OMFP fluorogenic substrate, fluorescence intensity. 360,000 tested, 0.22% active. AID 651560. P24666. inhibition, % at 20 µM;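 active = compounds that cut the enzyme signal by at least half of the control window in the single-dose screen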;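 also: plate controls were DMSO wells with enzyme plus substrate for no effect and substrate without enzyme for full effect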
Target sequence (P24666 whole entry, looked up): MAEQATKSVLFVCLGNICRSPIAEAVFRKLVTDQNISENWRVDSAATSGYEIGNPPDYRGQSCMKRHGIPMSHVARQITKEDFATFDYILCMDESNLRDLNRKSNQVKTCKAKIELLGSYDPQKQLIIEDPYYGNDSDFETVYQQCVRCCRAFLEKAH
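material = LMPTP-A | quantity = 0.625 nM enzyme | reagent = OMFP substrate, 400 µM final | buffer or medium = Bis-Tris pH 6.0, DTT, detergent | detection = endpoint fluorescence intensity from OMFP dephosphorylation | dosing = single 20 µM dose | read-out basis = % inhibition relative to no-enzyme and uninhibited control wells | control set = no-enzyme and uninhibited controls | timing = 50 min at room temperature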
Scp-1 inhibitor: inhibitors of human Scp-1 phosphatase. inhibition, % at 20 µM. AID 493091. Recombinant Scp1, phosphopeptide, malachite green phosphate absorbance. Q9GZU7. 340,000 tested, 0.88% active;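 active = inhibition above about 50% at 20 µM, limit read from the data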;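 also: plate controls were DMSO wells with enzyme for no effect and wells lacking enzyme for full effect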
Target sequence (Q9GZU7 76-261 limits assumed): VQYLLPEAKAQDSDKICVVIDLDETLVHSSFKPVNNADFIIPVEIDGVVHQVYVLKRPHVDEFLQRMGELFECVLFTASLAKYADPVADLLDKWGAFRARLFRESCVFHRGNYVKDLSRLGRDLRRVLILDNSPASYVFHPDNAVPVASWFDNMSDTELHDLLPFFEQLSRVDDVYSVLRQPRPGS
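System: SCP-1 catalytic domain; Reagent: Phospho 17-mer peptide substrate; Doses: one concentration, 20 µM, with 1.0% DMSO; Incubation: 45 min room-temperature reaction, 5 min colour, 30 min stabiliser; Signal: Phosphate-binding colour reagent, absorbance read at 630 nm.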
PP5 primary: PP5 (human) phosphatase inhibition; P53041; purified PP5c, OMFP substrate fluorescence; inhibition, % at 6.7 µM; 320,000 tested, 0.18% active; AID 1987;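 active = inhibition above the campaign's mean inhibition across all tested compounds plus 3 SD, cut at about 9.5% in these data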;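 also: 0% = DMSO only and 100% = 100 µM cantharidin control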
* hit, by the source's call.

Results for O=C(Nc1ccc([N+](=O)[O-])cc1)Nc1ccc(OC(F)F)c(Cl)c1 ?
PP1 inh: 17.5*; STEP block: 0.6; LMPTP block: 5.0; Scp-1 inhibitor: -10.1; PP5 primary: 8.9

Results for COC(=O)C1=C(CN2CCc3ccccc32)NC(=O)NC1c1cc(C)ccc1C (stereo not drawn) ?
PP1 inh: 15.4*; STEP block: 1.7; LMPTP block: 2.3; Scp-1 inhibitor: -4.8; PP5 primary: 1.1

What do the screens show for `O=c1[nH]c(C2CCCN(S(=O)(=O)c3ccccc3)C2)nc2c1nnn2Cc1ccc2c(c1)OCCO2` (stereo not drawn)?
PP1 inh: 1.1; STEP block: 1.8; LMPTP block: 4.5; Scp-1 inhibitor: 0.0; PP5 primary: 1.3

Results for Cc1ccc(-c2cc(C(=O)N/N=C/C=C/c3ccccc3)n[nH]2)s1 ?
PP1 inh: 15.4*; STEP block: 1.5; LMPTP block: 1.7; Scp-1 inhibitor: 28.7; PP5 primary: 7.6

Results for Cc1ccc(C(=O)NC(C)CCc2ccccc2)cc1S(=O)(=O)N1CCOCC1 (stereo not drawn) ?
STEP block: 3.7; LMPTP block: 1.0; Scp-1 inhibitor: -5.2

How did COc1ccc2cc3[n+](cc2c1O)CCc1cc2c(cc1-3)OCO2 do in these assays?
LMPTP block: 64.3*

Results for COc1ccc(/C=N\Nc2ccccn2)c(OC)c1 ?
STEP block: 4.9; LMPTP block: 2.5; Scp-1 inhibitor: 3.8

What do the screens show for `Cc1ccccc1NC(=O)NC1(C(=O)NCCCN2CCOCC2)CCCCC1`?
PP1 inh: -0.5; STEP block: 0.8; LMPTP block: -5.2; Scp-1 inhibitor: -8.3; PP5 primary: 4.3

Results for COc1ccccc1C1=NN(C(=S)Nc2ccccc2)C(c2ccco2)C1 (stereo not drawn) ?
PP1 inh: 1.7; STEP block: 4.2; LMPTP block: 2.5; Scp-1 inhibitor: -12.0; PP5 primary: 2.4

What do the screens show for `Cc1ccc2nc(-c3ccc(SCC(=O)Nc4nc(C)cs4)nc3)[nH]c2c1`?
PP1 inh: -0.8; STEP block: 4.1; LMPTP block: 5.2; Scp-1 inhibitor: -4.2; PP5 primary: -1.2

Results for CCOc1ccc(N2CC(C(=O)Nc3nnc(Cc4ccc(OC)cc4)s3)CC2=O)cc1 (stereo not drawn) ?
PP1 inh: 16.1*; STEP block: -0.8; LMPTP block: 0.0; Scp-1 inhibitor: -5.5; PP5 primary: 3.1

What do the screens show for `Cc1cc(NC(=S)N(Cc2ccc(Cl)cc2)Cc2ccc(C(=O)O)cc2)ccc1Cl`?
PP1 inh: 15.9*; STEP block: 2.3; LMPTP block: 1.3; Scp-1 inhibitor: -10.1; PP5 primary: 4.2

Results for O=C(Nc1ccc(-c2nc3ccccc3o2)c(O)c1)c1cc(-n2cnnc2)ccc1Cl ?
PP1 inh: 7.7; STEP block: 1.5; LMPTP block: 5.1; Scp-1 inhibitor: 0.4; PP5 primary: 2.7

Results for COc1ccccc1-c1nnc(SCC(=O)c2ccc(C3CCCCC3)cc2)n1Cc1ccco1 ?
PP1 inh: 16.7*; STEP block: 11.7; LMPTP block: 16.6; Scp-1 inhibitor: 20.3; PP5 primary: 0.6

Results for O=C(O)c1cn(C2CC2)c2cc(N3CCN(S(=O)(=O)c4ccc5c(c4)OCCO5)CC3)c(F)cc2c1=O ?
PP1 inh: 7.0; STEP block: 5.1; LMPTP block: 65.1*; Scp-1 inhibitor: 0.2; PP5 primary: -1.4

What do the screens show for `O=c1c2c([N+](=O)[O-])cc([N+](=O)[O-])cc2sn1-c1ccc(Br)cc1`?
PP1 inh: 10.1; STEP block: -0.1; LMPTP block: -0.8; Scp-1 inhibitor: 93.9*; PP5 primary: 1.4

What do the screens show for `COc1cc(S(=O)(=O)N2CCC(O)(c3cccc(C(F)(F)F)c3)CC2)ccc1-n1cnnn1`?
PP1 inh: 0.4; STEP block: -13.6; LMPTP block: 0.7; Scp-1 inhibitor: -10.5; PP5 primary: 5.2

Results for O=C(O)CC(NCc1ccco1)C(=O)OCCCl (stereo not drawn) ?
PP1 inh: -1.4; STEP block: -2.5; LMPTP block: -0.5; Scp-1 inhibitor: -6.4; PP5 primary: 0.9

Results for COCCn1c(SCC(=O)c2c(N)n(C3CC3)c(=O)[nH]c2=O)nc2ccccc21 ?
PP1 inh: -1.4; STEP block: -3.8; LMPTP block: -1.0; Scp-1 inhibitor: -7.9; PP5 primary: -1.1

What do the screens show for `CCN(CC)S(=O)(=O)c1ccc2c(c1)nc(CCC(=O)Nc1ccc3c(c1)OCO3)n2C`?
PP1 inh: 5.5; STEP block: 1.0; LMPTP block: 3.1; Scp-1 inhibitor: -4.8; PP5 primary: 0.0

What do the screens show for `COc1ccc(C2CC(=O)N3CN(c4ccc(C)c(Cl)c4)CSC3=C2C#N)cc1OC` (stereo not drawn)?
PP1 inh: -2.8; STEP block: 1.7; LMPTP block: 0.9; Scp-1 inhibitor: -1.2; PP5 primary: -0.2

Results for CCC1(c2ccccc2)NC(=O)N(CC(=O)NCc2ccncc2)C1=O (stereo not drawn) ?
PP1 inh: 2.1; STEP block: -2.2; LMPTP block: -2.2; Scp-1 inhibitor: -9.8; PP5 primary: 2.0

What do the screens show for `COc1ccc(-c2nn(-c3ccccc3)cc2/C=C2/SC(=S)N(CCC(=O)O)C2=O)cc1`?
PP1 inh: 2.7; STEP block: 17.8; LMPTP block: -0.4; Scp-1 inhibitor: 85.5*; PP5 primary: 2.4

Results for Cc1cccn2c(=O)nc(SCC(=O)NCc3ccco3)nc12 ?
PP1 inh: 1.6; STEP block: 2.8; LMPTP block: -0.5; Scp-1 inhibitor: 35.6; PP5 primary: 0.1

How did O=c1[nH]c(C2CCN(S(=O)(=O)c3ccc4c(c3)OCCO4)CC2)nc2c1nnn2Cc1ccccc1 do in these assays?
STEP block: -0.7; LMPTP block: -0.4; Scp-1 inhibitor: 0.1

What do the screens show for `Oc1ccc(C[C@@H]2CNCCN2CCc2cc(C(F)(F)F)cc(C(F)(F)F)c2)cc1`?
PP1 inh: 1.4; STEP block: 0.5; LMPTP block: -3.8; Scp-1 inhibitor: 6.4; PP5 primary: -0.3

How did C[C@H]1CN([C@@H](C)CO)S(=O)(=O)c2ccc(-c3ccncc3)cc2O[C@H]1CN(C)C(=O)c1cccc(F)c1 do in these assays?
STEP block: -0.9; LMPTP block: 0.1

Results for O=C(Nc1nc2ccc(F)cc2s1)C1=COCCO1 ?
PP1 inh: 1.9; STEP block: 0.4; LMPTP block: 1.0; Scp-1 inhibitor: -1.2; PP5 primary: 0.0

What do the screens show for `Cc1nc(N)sc1-c1csc(Nc2ncccn2)n1`?
STEP block: 64.5*; LMPTP block: 34.8; Scp-1 inhibitor: -2.3

How did COc1ccc(C(=O)C[N+]2(C)CCOCC2)cc1 do in these assays?
PP1 inh: 1.7; STEP block: -1.9; LMPTP block: 0.4; Scp-1 inhibitor: 100.8*; PP5 primary: 0.2

Results for C(=N\Nc1nn[nH]n1)/c1ccccc1 ?
PP1 inh: 0.5; STEP block: 0.8; LMPTP block: -1.1; Scp-1 inhibitor: -5.2; PP5 primary: 1.8

What do the screens show for `Cc1ccc(-n2c(-c3ccc(Br)cc3)c[n+]3c2CCc2ccc4cccnc4c2-3)cc1`?
PP1 inh: 25.0*; STEP block: 6.4; LMPTP block: 27.8; Scp-1 inhibitor: 8.6; PP5 primary: 2.0
